Measurements as given in PMC9260854 (Biochemistry, 2022).
Substitutions are numbered along the chain they refer to. Where two headings read alike, the source gives them in different places. One block for each molecule: values may come before it.

Columns and labels:
SULT2B1b = settings: cited from earlier work
SULT2B1b S347D [1] = target: T1, SULT2B1b S347D (Homo sapiens, UniProt O00204, S347D); assay: Initial-rate 1-HP sulfonation; settings: for Ki: read-out: Ki 7-DH
T1 sequence (O00204 1-365 S347D): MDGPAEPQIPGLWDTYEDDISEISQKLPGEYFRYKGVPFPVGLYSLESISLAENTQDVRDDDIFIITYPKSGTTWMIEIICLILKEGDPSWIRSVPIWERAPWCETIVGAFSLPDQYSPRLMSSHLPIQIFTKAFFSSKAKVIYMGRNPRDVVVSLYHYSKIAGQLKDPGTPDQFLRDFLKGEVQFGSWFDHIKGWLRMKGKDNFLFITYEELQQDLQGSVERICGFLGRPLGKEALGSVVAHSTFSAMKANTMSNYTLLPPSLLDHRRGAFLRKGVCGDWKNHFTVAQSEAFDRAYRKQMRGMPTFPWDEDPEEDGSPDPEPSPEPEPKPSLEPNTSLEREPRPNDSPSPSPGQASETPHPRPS

SULT2B1b S347D [2] = target: T1, SULT2B1b S347D; assay: Equilibrium binding via intrinsic fluorescence
In short: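 Intrinsic fluorescence titrations of purified His/GST/MBP-tag-cleaved enzyme, excitation 290 nm, in KPO4 (50 mM), pH 7.5, 25 ± 2 °C. […] Triplicate averaged data were fit to a single-site-per-monomer model.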

SULT2B1b S347D [3] = target: T1, SULT2B1b S347D; assay: Stopped-flow ligand-binding studies
SULT2B1b, S347D, W13A = target: T2, SULT2B1b, S347D, W13A (Homo sapiens, UniProt O00204, S347D/W13A); assay: Initial-rate parameters, direct-contact mutant W13A; settings: read-out: Km PAPS; W13A; saturating 1-HP (100 μM); (−) quercetin
T2 sequence (O00204 1-365 W13A/S347D): T1 sequence (O00204 1-365 S347D) with W13A

SULT2B1b, S347D, W98A = target: T3, SULT2B1b, S347D, W98A (Homo sapiens, UniProt O00204, S347D/W98A); assay: Initial-rate parameters, direct-contact mutant W98A; settings: read-out: Km PAPS; W98A; saturating 1-HP (100 μM); (−) quercetin
T3 sequence (O00204 1-365 W98A/S347D): T1 sequence (O00204 1-365 S347D) with W98A

SULT2B1b, S347D, Y257A = target: T4, SULT2B1b, S347D, Y257A (Homo sapiens, UniProt O00204, S347D/Y257A); assay: Initial-rate parameters, direct-contact mutant Y257A; settings: read-out: Km PAPS; Y257A; saturating 1-HP (100 μM); (−) quercetin
T4 sequence (O00204 1-365 Y257A/S347D): T1 sequence (O00204 1-365 S347D) with Y257A

[4] = system: Oc1ccc2ccc3cccc4ccc1c2c34; assay: Initial-rate parameters, spin-labeled mutant 171; format: biochemical, human; settings: other: spin label at 171; saturating PAPS (300 μM); 25.0 °C
[5] = system: Oc1ccc2ccc3cccc4ccc1c2c34; assay: Initial-rate parameters, spin-labeled mutant 21; format: biochemical, human; settings: other: spin label at 21; saturating PAPS (300 μM); 25.0 °C
[6] = system: Oc1ccc2ccc3cccc4ccc1c2c34; assay: purified protein, by the assay type; settings: saturating PAPS (300 μM), (−) quercetin, pH 7.5, 25.0 °C
[7] = system: Oc1ccc2ccc3cccc4ccc1c2c34; assay: Initial-rate parameters, non DTNB-reactive scaffold; format: biochemical, human; settings: other: NR; saturating PAPS (300 μM); 25.0 °C
[8] = system: Oc1ccc2ccc3cccc4ccc1c2c34; assay: Initial-rate parameters, spin-labeled mutant 247; format: biochemical, human; settings: other: spin label at 247; saturating PAPS (300 μM); 25.0 °C

inhibition of SULT2B1b turnover (SULT2B1b S347D [1]; concentrations as high as 10 μM): does not inhibit
Molecule: CC(C)=CCC[C@@H](C)[C@H]1CC[C@H]2[C@@H]3CC=C4C[C@@H](O)CC[C@]4(C)[C@H]3CC[C@]12C [24-DH, 24-dehydrocholesterol]
SULT2B1b substrate (SULT2B1b): neither of which is a SULT2B1b substrate

Kd (SULT2B1b S347D [2]): 0.38 µM
Molecule: Nc1ncnc2c1ncn2[C@@H]1O[C@H](COP(=O)(O)O)[C@@H](OP(=O)(O)O)[C@H]1O [PAP, 3′-phosphoadenosine 5′-phosphate]

increase of PAPS affinity (SULT2B1b S347D [2]; at saturating quercetin): 12 fold
koff (SULT2B1b S347D [3]; (−) Quc): 3.0 (0.2) s^−1
kon (SULT2B1b S347D [3]; (−) Quc): 8.0 (0.3)^1 μM^−1s^−1
rate constant for release of PAPS (SULT2B1b S347D [3]; absence of quercetin): 3.0 ± 0.2 s⁻¹
decrease of koff PAPS (SULT2B1b S347D [3]; at saturating quercetin): 14 fold
rate constant for PAPS release (SULT2B1b S347D [3]; at saturating quercetin): 0.22 ± 0.2 s⁻¹
Kd (SULT2B1b S347D [3]; read-out: Kd PAPS (koff/kon), (−) Quc): 0.38 µM
Km (SULT2B1b, S347D, W13A): 0.36 µM
Km (SULT2B1b, S347D, W98A): 0.31 µM
Km (SULT2B1b, S347D, Y257A): 0.37 µM
Molecule: Nc1ncnc2c1ncn2[C@@H]1O[C@H](COP(=O)(O)OS(=O)(=O)O)[C@@H](OP(=O)(O)O)[C@H]1O [PAPS, 3′-phosphoadenosine 5′-phosphosulfate]

Molecule: CC(C)CCC[C@@H](C)[C@H]1CC[C@H]2C3=CC=C4C[C@@H](O)CC[C@]4(C)[C@H]3CC[C@]12C [7-DH, 7-dehydrocholesterol]
SULT2B1b substrate (SULT2B1b): neither of which is a SULT2B1b substrate
α (fraction turnover at saturation), 7-DH (SULT2B1b S347D [1]; PAPS 30 μM, 1-HP 100 μM): 0.11 ± 0.02
Ki (SULT2B1b S347D [1]): 0.11 µM
Ki (SULT2B1b S347D [1]; PAPS 30 μM, 1-HP 100 μM, noncompetitive partial-inhibition model): 0.11 ± 0.007 µM

Molecule: SULT2B1b S347D spin-labeled at residue 171 (Homo sapiens; C225S/C278S/C81S/S347D/T171C)
Km [4]: 4.1 (0.2) μM
kcat [4]: 3 s⁻¹

Molecule: SULT2B1b S347D spin-labeled at residue 21 (Homo sapiens; C225S/C278S/C81S/S21C/S347D)
Km [5]: 4.2 (0.3) μM
kcat [5]: 3.6 s⁻¹

Molecule: SULT2B1b, S347D, Y257A (Homo sapiens; S347D/Y257A)
Km ([6]; other: Y257A): 4.0 (0.3) μM

Molecule: SULT2B1b C81S, C225S, C278S, S347D (Homo sapiens; C225S/C278S/C81S/S347D)
Km [7]: 3.5 (0.2) μM
kcat [7]: 3.3 s⁻¹

Molecule: SULT2B1b S347D spin-labeled at residue 247 (Homo sapiens; C225S/C278S/C81S/S247C/S347D)
Km [8]: 3.6 (0.3) μM
kcat [8]: 3.5 s⁻¹

Molecule: SULT2B1b, S347D, W13A (Homo sapiens; S347D/W13A)
Km ([6]; other: W13A): 4.2 (0.3) μM

Molecule: SULT2B1b, S347D, W98A (Homo sapiens; S347D/W98A)
Km ([6]; other: W98A): 3.6 (0.2) μM

Molecule: SULT2B1b S347D (Homo sapiens; S347D)
Km ([6]; other: WT): 3.8 (0.3) μM
kcat ([6]; other: WT): 3.4 s⁻¹
